# From ChEMBL document CHEMBL5653631, “A Potent and Selective ULK1 Inhibitor Suppresses Autophagy and Sensitizes Cancer Cells to Nutrient Stress” (iScience, 2018)
# What was measured:
# [1] = target: T1, Ephrin type-B receptor 3 (Homo sapiens) (UniProt P54753); experiment: Inhibition of human recombinant EphB3 at 40 nM in presence of ATP by radiometric assay relative to control
# T1 sequence (whole entry): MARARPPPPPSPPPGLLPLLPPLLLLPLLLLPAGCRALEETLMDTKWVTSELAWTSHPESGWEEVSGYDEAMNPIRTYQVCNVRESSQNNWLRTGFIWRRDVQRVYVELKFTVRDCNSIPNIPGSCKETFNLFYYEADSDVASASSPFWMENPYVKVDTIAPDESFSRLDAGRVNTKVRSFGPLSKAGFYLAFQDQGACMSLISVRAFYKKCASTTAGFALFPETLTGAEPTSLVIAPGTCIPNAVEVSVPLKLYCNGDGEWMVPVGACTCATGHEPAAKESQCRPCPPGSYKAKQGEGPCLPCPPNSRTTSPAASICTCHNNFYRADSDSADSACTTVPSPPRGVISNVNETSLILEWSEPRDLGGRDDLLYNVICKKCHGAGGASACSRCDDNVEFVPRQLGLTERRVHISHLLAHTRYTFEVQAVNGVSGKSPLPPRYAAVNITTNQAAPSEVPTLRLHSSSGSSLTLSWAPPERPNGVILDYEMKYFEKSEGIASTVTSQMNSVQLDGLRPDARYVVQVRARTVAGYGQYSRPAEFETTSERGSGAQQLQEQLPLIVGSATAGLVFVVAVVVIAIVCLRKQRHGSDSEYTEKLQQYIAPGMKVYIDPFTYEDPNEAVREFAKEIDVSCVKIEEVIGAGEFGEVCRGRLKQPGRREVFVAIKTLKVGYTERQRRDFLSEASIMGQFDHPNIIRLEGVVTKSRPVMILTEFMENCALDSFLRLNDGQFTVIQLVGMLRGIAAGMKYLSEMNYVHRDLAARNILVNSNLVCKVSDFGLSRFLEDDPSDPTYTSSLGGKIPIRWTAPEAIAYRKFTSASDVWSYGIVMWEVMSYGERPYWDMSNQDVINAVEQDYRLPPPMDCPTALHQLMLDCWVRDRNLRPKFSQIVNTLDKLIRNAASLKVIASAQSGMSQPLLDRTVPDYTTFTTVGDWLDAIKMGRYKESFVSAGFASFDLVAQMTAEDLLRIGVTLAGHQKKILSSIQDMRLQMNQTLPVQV
# [2] = target: Ribosomal protein S6 kinase alpha-1 (Homo sapiens) (UniProt Q15418); experiment: Inhibition of human recombinant RSK1 at 40 nM in presence of ATP by radiometric assay relative to control
# [3] = target: Dual specificity mitogen-activated protein kinase kinase 2 (Homo sapiens) (UniProt P36507); experiment: Inhibition of human recombinant MAP2K2 at 40 nM related to control ULK1
# [4] = target: ALK tyrosine kinase receptor (Homo sapiens) (UniProt Q9UM73); experiment: Inhibition of human recombinant ALK at 500 nM related to control ULK1
# Summary of the method: (§1)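 Panel of 327 recombinant human kinases, each assayed in vitro by radiometric activity assay in duplicate at a single inhibitor concentration per compound, chosen with reference to its ULK1 inhibition. Activity remaining was expressed as percent of vehicle control, and percent inhibition was calculated as 100 minus percent activity remaining.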
# [5] = target: T2, Serine/threonine-protein kinase A-Raf (Homo sapiens) (UniProt P10398); experiment: Inhibition of human recombinant ARAF at 500 nM related to control ULK1; summary of the method: as §1
# T2 sequence (whole entry): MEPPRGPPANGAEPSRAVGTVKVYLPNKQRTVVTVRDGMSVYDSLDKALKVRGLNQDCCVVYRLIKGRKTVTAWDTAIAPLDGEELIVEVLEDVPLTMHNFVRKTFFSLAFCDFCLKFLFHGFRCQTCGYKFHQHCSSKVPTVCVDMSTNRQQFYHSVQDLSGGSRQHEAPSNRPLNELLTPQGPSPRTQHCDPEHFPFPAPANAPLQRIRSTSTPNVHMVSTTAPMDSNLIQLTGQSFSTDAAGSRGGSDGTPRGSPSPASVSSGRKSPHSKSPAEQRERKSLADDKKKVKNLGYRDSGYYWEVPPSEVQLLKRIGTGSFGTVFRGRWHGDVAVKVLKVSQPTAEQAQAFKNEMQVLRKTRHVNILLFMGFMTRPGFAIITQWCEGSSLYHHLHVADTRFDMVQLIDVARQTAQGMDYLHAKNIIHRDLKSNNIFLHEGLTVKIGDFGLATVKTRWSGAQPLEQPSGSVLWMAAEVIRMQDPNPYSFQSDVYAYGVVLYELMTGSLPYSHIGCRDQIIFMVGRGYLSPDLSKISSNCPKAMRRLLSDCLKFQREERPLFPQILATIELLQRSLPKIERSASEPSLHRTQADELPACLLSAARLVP
# [6] = target: Cyclin-dependent kinase 1 (Homo sapiens) (UniProt P06493); experiment: Inhibition of human recombinant CDC2 at 500 nM related to control ULK1
# [7] = target: Cyclin-dependent kinase 7 (Homo sapiens) (UniProt P50613); experiment: Inhibition of human recombinant CDK7 at 500 nM related to control ULK1
# [8] = target: Protein kinase C theta type (Homo sapiens) (UniProt Q04759); experiment: Inhibition of human recombinant PKCt at 15 nM in presence of ATP by radiometric assay relative to control
# [9] = target: Serine/threonine-protein kinase 32B (Homo sapiens) (UniProt Q9NY57); experiment: Inhibition of human recombinant YANK2 at 15 nM in presence of ATP by radiometric assay relative to control
# [10] = target: Bone morphogenetic protein receptor type-1B (Homo sapiens) (UniProt O00238); experiment: Inhibition of human recombinant BMPR1B at 15 nM related to control ULK1
# [11] = target: Phosphorylase b kinase gamma catalytic chain, skeletal muscle/heart isoform (Homo sapiens) (UniProt Q16816); experiment: Inhibition of human recombinant PHKg1 at 15 nM related to control ULK1
# [12] = target: Serine/threonine-protein kinase PLK3 (Homo sapiens) (UniProt Q9H4B4); experiment: Inhibition of human recombinant PLK3 at 15 nM related to control ULK1
# [13] = target: Angiopoietin-1 receptor (Homo sapiens) (UniProt Q02763); experiment: Inhibition of human recombinant Tie2 at 15 nM related to control ULK1
# Angiopoietin-1 receptor (Homo sapiens), sequence (Q02763 whole entry): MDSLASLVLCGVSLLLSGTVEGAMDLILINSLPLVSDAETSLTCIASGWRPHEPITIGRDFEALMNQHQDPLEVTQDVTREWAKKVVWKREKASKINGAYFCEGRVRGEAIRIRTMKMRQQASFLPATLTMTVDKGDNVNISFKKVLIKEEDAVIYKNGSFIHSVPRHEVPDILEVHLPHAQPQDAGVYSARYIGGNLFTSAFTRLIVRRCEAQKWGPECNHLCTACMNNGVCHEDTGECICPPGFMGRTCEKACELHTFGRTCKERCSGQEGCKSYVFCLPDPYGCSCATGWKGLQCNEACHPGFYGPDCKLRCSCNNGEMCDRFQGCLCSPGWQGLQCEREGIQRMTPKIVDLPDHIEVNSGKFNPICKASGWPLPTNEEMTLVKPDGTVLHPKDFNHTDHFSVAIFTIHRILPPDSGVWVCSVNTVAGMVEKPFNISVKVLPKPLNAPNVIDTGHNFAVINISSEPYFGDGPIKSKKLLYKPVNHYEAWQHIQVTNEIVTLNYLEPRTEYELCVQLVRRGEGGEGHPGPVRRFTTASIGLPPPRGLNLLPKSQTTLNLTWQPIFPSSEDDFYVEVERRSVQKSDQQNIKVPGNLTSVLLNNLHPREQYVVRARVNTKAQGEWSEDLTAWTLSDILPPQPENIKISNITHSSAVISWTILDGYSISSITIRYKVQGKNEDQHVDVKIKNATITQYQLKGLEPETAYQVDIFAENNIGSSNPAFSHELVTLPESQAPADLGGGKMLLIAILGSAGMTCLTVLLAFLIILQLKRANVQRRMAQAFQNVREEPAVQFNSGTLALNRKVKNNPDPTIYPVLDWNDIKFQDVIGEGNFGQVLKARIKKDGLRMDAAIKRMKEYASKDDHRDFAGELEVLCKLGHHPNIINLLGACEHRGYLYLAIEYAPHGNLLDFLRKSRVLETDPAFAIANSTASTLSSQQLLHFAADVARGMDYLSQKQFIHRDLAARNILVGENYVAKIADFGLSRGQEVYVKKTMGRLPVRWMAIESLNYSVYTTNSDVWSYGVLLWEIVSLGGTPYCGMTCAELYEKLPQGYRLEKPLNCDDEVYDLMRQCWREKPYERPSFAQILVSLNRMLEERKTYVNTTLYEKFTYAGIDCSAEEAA
# Phosphorylase b kinase gamma catalytic chain, skeletal muscle/heart isoform (Homo sapiens), sequence (Q16816 whole entry, looked up, canonical isoform): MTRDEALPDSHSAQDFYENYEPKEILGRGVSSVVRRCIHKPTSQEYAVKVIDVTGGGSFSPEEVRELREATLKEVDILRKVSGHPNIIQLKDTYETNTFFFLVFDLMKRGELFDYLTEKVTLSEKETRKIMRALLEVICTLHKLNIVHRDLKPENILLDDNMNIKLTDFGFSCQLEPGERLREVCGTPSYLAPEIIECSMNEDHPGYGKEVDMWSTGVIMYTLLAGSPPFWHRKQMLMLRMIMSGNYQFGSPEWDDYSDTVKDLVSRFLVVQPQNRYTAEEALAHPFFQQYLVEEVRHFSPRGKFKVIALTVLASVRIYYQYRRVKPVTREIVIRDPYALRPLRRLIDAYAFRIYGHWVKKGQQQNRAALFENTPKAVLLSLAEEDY
# Serine/threonine-protein kinase PLK3 (Homo sapiens), sequence (Q9H4B4 whole entry, looked up): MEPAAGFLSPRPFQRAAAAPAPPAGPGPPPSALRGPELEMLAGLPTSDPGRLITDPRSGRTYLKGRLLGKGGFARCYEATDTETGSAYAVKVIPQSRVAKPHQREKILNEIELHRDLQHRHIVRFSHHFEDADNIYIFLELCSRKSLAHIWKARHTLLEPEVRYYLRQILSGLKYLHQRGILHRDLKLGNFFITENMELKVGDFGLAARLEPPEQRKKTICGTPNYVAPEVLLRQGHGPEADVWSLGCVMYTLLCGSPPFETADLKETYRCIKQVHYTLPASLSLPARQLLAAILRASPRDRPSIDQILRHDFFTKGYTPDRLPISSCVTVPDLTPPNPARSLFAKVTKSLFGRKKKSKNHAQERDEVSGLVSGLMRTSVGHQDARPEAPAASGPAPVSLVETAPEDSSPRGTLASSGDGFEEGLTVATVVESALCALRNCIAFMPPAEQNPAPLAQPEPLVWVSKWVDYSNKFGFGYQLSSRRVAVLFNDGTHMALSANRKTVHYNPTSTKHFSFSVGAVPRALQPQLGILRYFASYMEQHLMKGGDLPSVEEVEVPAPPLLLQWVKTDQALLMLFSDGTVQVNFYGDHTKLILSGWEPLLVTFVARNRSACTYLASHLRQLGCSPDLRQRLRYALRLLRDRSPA
# ALK tyrosine kinase receptor (Homo sapiens), sequence (Q9UM73 19-1620 limits assumed): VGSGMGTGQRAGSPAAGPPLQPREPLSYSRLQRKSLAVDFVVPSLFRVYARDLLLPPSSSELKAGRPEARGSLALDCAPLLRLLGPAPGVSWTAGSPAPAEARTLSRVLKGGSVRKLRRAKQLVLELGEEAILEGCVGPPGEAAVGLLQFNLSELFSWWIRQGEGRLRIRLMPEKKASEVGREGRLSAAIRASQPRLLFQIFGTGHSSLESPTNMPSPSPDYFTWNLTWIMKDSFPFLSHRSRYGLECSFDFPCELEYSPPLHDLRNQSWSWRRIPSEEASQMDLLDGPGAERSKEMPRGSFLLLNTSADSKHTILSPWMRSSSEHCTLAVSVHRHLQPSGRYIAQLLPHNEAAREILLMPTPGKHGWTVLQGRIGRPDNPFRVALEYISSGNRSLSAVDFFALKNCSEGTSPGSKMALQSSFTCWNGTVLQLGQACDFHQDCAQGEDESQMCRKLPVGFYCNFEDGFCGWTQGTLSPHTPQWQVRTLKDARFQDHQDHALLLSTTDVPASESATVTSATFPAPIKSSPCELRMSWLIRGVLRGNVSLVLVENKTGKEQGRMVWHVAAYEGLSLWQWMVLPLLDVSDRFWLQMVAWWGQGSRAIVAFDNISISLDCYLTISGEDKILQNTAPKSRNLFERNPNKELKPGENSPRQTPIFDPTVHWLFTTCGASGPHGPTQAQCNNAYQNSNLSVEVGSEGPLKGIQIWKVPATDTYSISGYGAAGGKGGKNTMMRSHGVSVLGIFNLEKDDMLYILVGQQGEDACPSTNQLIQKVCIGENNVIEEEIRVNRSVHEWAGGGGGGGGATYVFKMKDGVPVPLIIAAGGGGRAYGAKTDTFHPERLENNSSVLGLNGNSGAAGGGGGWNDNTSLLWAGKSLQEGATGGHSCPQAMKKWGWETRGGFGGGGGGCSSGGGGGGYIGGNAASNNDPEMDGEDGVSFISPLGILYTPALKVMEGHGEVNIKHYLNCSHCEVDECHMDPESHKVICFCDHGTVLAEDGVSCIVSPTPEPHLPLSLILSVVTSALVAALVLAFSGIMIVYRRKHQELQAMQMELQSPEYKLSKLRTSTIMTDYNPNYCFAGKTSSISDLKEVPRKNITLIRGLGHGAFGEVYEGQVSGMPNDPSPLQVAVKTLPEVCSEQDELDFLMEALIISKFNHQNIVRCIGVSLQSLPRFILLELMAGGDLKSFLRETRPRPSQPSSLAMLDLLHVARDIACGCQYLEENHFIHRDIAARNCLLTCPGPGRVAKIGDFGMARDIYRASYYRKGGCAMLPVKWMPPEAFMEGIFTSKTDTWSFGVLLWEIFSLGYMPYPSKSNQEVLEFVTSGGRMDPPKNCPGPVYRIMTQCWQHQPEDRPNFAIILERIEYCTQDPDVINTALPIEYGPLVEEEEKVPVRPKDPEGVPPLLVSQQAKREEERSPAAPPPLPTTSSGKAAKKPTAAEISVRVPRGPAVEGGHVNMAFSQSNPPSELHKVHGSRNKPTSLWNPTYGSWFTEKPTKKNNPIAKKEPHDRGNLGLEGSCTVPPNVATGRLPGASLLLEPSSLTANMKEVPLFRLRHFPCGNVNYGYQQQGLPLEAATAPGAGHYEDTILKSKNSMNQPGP
# Cyclin-dependent kinase 1 (Homo sapiens), sequence (P06493 whole entry, looked up): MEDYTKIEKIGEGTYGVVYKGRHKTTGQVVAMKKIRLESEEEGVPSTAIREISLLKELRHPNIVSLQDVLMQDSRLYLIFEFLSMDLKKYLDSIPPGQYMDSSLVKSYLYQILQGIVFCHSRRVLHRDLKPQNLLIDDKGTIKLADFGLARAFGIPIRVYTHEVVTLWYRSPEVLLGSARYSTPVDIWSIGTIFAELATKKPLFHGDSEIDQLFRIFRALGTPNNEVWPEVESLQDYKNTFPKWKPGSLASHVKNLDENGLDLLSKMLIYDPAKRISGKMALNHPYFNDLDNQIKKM
# Protein kinase C theta type (Homo sapiens), sequence (Q04759 whole entry, looked up): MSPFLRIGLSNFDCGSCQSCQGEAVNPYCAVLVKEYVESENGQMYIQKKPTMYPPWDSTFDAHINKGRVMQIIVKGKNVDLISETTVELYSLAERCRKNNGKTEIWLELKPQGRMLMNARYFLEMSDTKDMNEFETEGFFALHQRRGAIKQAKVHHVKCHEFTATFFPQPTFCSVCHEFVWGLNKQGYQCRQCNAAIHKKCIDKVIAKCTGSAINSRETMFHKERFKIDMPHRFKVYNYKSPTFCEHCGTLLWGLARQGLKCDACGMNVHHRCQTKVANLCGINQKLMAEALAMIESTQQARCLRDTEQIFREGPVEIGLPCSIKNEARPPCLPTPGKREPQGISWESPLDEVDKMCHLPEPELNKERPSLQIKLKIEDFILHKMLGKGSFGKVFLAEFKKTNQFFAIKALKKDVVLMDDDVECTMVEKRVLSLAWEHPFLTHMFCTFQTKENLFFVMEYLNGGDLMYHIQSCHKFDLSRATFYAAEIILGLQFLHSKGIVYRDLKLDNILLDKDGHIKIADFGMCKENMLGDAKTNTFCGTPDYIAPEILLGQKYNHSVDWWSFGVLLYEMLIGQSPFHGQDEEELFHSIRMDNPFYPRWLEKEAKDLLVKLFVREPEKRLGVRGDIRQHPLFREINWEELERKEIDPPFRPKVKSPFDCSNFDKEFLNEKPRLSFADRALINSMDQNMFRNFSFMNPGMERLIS
compound,measurement,setting,value
O=C(N[C@@H](C1CC1)C(F)(F)F)c1cc(-c2cnn3cc(-c4ccc(F)cc4)cnc23)cs1,inhibition,[1],0%
same,inhibition,[2],8%
same,fold change (FC),[3],0
CNC(=O)c1ccccc1Oc1nc(Nc2cc(OC)c(OC)c(OC)c2)ncc1Br,fold change (FC),[4],0
same,fold change (FC),[5],0
same,fold change (FC),[6],0.41
same,fold change (FC),[7],0.39
CC(C)[C@H](NC(=O)c1cc(-c2cnn3cc(-c4ccc(OCCN5CCCCC5)cc4)cnc23)cs1)C(F)(F)F,inhibition,[8],0%
same,inhibition,[9],0%
same,fold change (FC),[10],0.27
same,fold change (FC),[11],0.58
same,fold change (FC),[12],0.03
same,fold change (FC),[13],0
